Hits are enriched below; roughly 3.1% of the tested compounds scored in any of these assays.
Cneo AK release: Cryptococcus neoformans cell lysis inducers, primary screen, AK release luminescence, single concentration; C. neoformans lysis, adenylate kinase release luminescence, 4 h; normalised: neutral wells 0, clomiphene wells 100; lysis activity, % at 15 µM; actives 0.2% (n = 360,000); AID 651654, 2012;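 active = mean lysis activity across replicates of at least 80%, whatever share of replicates individually reach that level; inactive = mean lysis activity below 80%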
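Assay system: C. neoformans cells. Amount: yeast cell density of 5 × 10^6 cells/mL. Technique: AK luminescence. Buffer or medium: YPD. Times: static 4 h at 37 °C with compound, 1 h detection. Dosing: single-point compound dose. Read-out: lysis from increased AK signal.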
F508del corr: F508del CFTR correction, initial screen, CFBE line, single point | activity (quench increase), % at 7.58 µM | CFBE cells, YFP halide quenching; stimulated with forskolin plus potentiator P3; % fluorescence drop versus neutral controls | actives 0.36% (n = 350,000) | AID 720511, 2013;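 active = mean added fluorescence quench of at least 8% versus neutral control, with both replicates also reaching 8%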;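 also: cells transiently co-express mutant CFTR-F508del with the halide-sensitive YFP; corrector assay measuring rescue of mutant channel to the surface after 24 h compound exposure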
HIV Env fusion: inhibitors of HIV-1 Env-driven cell-cell fusion, primary screen, HeLa-JRFL effector, CEM21 target cells, luciferase; inhibition, % at 12.3 µM; actives 1.1% (n = 360,000);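 active = mean replicate inhibition score of at least 50 and every replicate individually at or above 50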;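 also: 0% = plate neutral controls and 100% = maraviroc near 300 nM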
Ecoli rRNA inh: reduced GFP signal of wild-type E. coli, primary screen, bacterial rRNA inhibitor project, GFP/RFP fluorescence, OD600, single point. E. coli WT GFP vs humanized-ribosome RFP mutants, 24 h; active compounds read low; DMSO median 0, no signal -100. GFP signal change (wild-type ribosome), % (test concentration not listed). actives 1.6% (n = 350,000);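 active = significant combined selectivity score with lowered wild-type GFP, culture density cut under 30%, mutant RFP and density less affected; inactive = any of these conditions unmet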
INS-1E GSIS act: GLuc luminescence reporter in INS-1E cells, primary screen for activators of glucose-dependent secretion of insulin; INS-1E GLuc reporter insulin secretion, 2-3 h; activation, % at 16.6 µM; actives 0.61% (n = 370,000); AID 743287, 2014;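 active = lowest replicate activation of at least 40%, so every replicate reaches that level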;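 also: 0% = median of neutral control wells and 100% = median of IBMX positive control wells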
miR122 inh: miR-122 Renilla sensor signal increase in Huh7, primary screen, miR-122 inhibitor project, cell-based, single point, plate reader | activation (reporter increase), % at 12.5 µM | AID 602342, 2012 | Huh7 miR-122 Renilla luciferase sensor, 48 h; neutral wells = 0, positive control = 100 | actives 0.3% (n = 340,000);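 active = mean replicate activation score at least 90 and every replicate individually at or above 90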;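 also: higher luciferase means less miR-122 activity so hits act as miR-122 inhibitors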
Active calls of the source: *; [ ] = dose if it differs, or a comment.

Results for COc1cccc(CN(C)C(=O)c2cc(-c3ccc(OC)c(OC)c3)nc3ccccc23)c1 ?
Cneo AK release: 0; F508del corr: 1; HIV Env fusion: -4; Ecoli rRNA inh: -7; INS-1E GSIS act: 19; miR122 inh: 2

How did COc1ccc(S(=O)(=O)Nc2ccc(C)c(S(=O)(=O)N3CCOCC3)c2)cc1[N+](=O)[O-] do in these assays?
Cneo AK release: -1; F508del corr: -2; HIV Env fusion: 16; Ecoli rRNA inh: 9; INS-1E GSIS act: -4; miR122 inh: 98*

How did CC(Oc1ccccc1Cl)C(=O)Nc1ccc(S(=O)(=O)Nc2nccs2)cc1 (centres undefined) do in these assays?
Cneo AK release: -1; F508del corr: 8.7*; Ecoli rRNA inh: -45; INS-1E GSIS act: 87*; miR122 inh: 15

How did C[C@H](CO)N1C[C@H](C)[C@@H](CN(C)Cc2ccc(C(F)(F)F)cc2)Oc2ccc(NS(=O)(=O)c3ccc(Cl)cc3)cc2CC1=O do in these assays?
Cneo AK release: -2; F508del corr: 5; HIV Env fusion: 69*[16.7 µM]; Ecoli rRNA inh: 2; INS-1E GSIS act: -7; miR122 inh: -31[16.7 µM]

How did CS(=O)(=O)Nc1ccc2c(c1)[C@@H]1C[C@H](CC(=O)NCc3cccnc3)O[C@@H](CO)[C@@H]1O2 do in these assays?
Cneo AK release: -1; F508del corr: 0; HIV Env fusion: 26[16.7 µM]; Ecoli rRNA inh: 2; INS-1E GSIS act: 2; miR122 inh: 0[16.7 µM]

How did N#CC(c1nc2ccccc2nc1N1CCCC1)S(=O)(=O)c1ccccc1 (centres undefined) do in these assays?
Cneo AK release: -2; HIV Env fusion: 16; INS-1E GSIS act: 5; miR122 inh: 17

What do the screens show for `O=C(C[C@H]1C=C[C@H](NC(=O)C2CCC2)[C@H](CO)O1)NCc1ccncc1`?
Cneo AK release: -1; F508del corr: 0; HIV Env fusion: -2[16.7 µM]; Ecoli rRNA inh: 2; INS-1E GSIS act: 4

How did O=C(CCl)Nc1cn(-c2ccccc2)nc1-c1ccccc1 do in these assays?
Cneo AK release: -2; F508del corr: -1; HIV Env fusion: -2; Ecoli rRNA inh: -27*; INS-1E GSIS act: 2

What do the screens show for `CC(Oc1ccccc1)C(=O)Nc1nnc(S(=O)(=O)Nc2ccccc2)s1` (centres undefined)?
Cneo AK release: -1; F508del corr: 0; HIV Env fusion: -24; Ecoli rRNA inh: -13*; miR122 inh: 4

Results for CO[C@H]1CN(C)C(=O)c2cc(NC(C)=O)ccc2OC[C@@H](C)N(Cc2cc(F)ccc2F)C[C@@H]1C ?
Cneo AK release: 0; F508del corr: 0; HIV Env fusion: -14[16.7 µM]; Ecoli rRNA inh: 0; INS-1E GSIS act: -4; miR122 inh: -1[16.7 µM]

What do the screens show for `Cc1ccc(C)c(NC(=O)C(=O)NCCc2c[nH]c3ccccc23)c1`?
Cneo AK release: 5; F508del corr: 0; HIV Env fusion: 10; Ecoli rRNA inh: -21*; INS-1E GSIS act: -15; miR122 inh: -13

How did CC(C)N(C(=O)Nc1ccc2nsnc2c1)C(C)C do in these assays?
F508del corr: 0; HIV Env fusion: 12; Ecoli rRNA inh: -16*; INS-1E GSIS act: -23

What do the screens show for `O=C(NCCc1ccccc1)c1ccc2c(c1)N(Cc1ccccc1)C(=O)CS2=O` (centres undefined)?
Cneo AK release: -3; F508del corr: -1; HIV Env fusion: -22; Ecoli rRNA inh: -15; INS-1E GSIS act: -3; miR122 inh: 8

How did CCCC#Cc1ccc2c(c1)O[C@H](CN(C)C(=O)c1ccccn1)[C@@H](C)CN([C@H](C)CO)S2(=O)=O do in these assays?
Cneo AK release: 0; F508del corr: 4; HIV Env fusion: -28[16.7 µM]; Ecoli rRNA inh: -1; INS-1E GSIS act: -4; miR122 inh: 128*[16.7 µM]

How did O=C(NC1CCCCC1)c1ccc([N+](=O)[O-])o1 do in these assays?
Cneo AK release: 3; miR122 inh: -1

What do the screens show for `CCC(CO)Oc1cc(NCc2cccnc2)c2ncn(C(C)C)c2c1` (centres undefined)?
Cneo AK release: -35; F508del corr: -1; HIV Env fusion: 5; INS-1E GSIS act: 16

Results for CC(C)CC(COCc1cccc(Cl)c1)N1CCN(C(=O)c2ccc(C(F)(F)F)cc2)CCC1=O (centres undefined) ?
Cneo AK release: 1; F508del corr: 0; HIV Env fusion: 59*; Ecoli rRNA inh: -9; INS-1E GSIS act: -33; miR122 inh: 0

How did O=C(c1cccnc1)N1CC[C@@H]2[C@H]1c1cc(C#Cc3cccnc3)ccc1N[C@@H]2CO do in these assays?
Cneo AK release: 7; F508del corr: -2; Ecoli rRNA inh: 0; INS-1E GSIS act: 3; miR122 inh: 3[16.7 µM]

What do the screens show for `COc1ccc(CNC(=O)C2Cc3c(-c4cccc(F)c4)ccnc3O2)cc1OC` (centres undefined)?
Cneo AK release: -1; F508del corr: 1; HIV Env fusion: 13; Ecoli rRNA inh: -10; INS-1E GSIS act: 57*; miR122 inh: -14
